Experimental data of several laboratories.
Lines come from different studies, so protocols differ.
Target: Non-receptor tyrosine-protein kinase TNK1 (TNK1, Homo sapiens, UniProt Q13470)
Sequence (Q13470 1-666, as in one of the studies): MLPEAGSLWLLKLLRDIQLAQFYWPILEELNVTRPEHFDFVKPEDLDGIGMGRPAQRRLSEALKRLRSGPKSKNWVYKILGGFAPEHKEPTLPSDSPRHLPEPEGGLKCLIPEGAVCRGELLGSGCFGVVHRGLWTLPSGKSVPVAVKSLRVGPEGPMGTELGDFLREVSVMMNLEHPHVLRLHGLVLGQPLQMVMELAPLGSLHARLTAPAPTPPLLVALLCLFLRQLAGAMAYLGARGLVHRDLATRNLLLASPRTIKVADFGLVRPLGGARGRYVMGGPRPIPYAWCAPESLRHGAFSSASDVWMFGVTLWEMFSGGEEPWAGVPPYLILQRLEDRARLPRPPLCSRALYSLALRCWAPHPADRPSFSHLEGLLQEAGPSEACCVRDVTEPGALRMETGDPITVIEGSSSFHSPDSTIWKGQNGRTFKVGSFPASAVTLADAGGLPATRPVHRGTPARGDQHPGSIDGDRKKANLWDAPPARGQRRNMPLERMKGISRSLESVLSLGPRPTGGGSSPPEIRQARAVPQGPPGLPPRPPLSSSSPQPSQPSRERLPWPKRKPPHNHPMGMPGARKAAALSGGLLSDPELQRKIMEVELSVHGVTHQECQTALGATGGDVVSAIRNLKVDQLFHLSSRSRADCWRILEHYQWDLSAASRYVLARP

CCOC(=O)c1cc2cc(-c3cc(C(=O)NCc4ccc(C(=O)O)cc4)nn3C)ccc2[nH]1
remaining binding (cell-free assay, competition with immobilised ligand; 0.1 µM): 88%

CC(C)(C)c1nc2c(s1)c1nc(N)ncc1c1ccc(NS(=O)(=O)c3c(F)cccc3F)c(F)c12
remaining activity (enzyme activity, inhibitor, radiometric; 1 µM): 82%

Nc1ncnc2occ(-c3ccc(NC(=O)Nc4cc(C(F)(F)F)ccc4F)cc3)c12
remaining signal (cell-free assay, inhibitor; 20 µM): 6.8%

CC(C)(O)[C@H]1CC[C@H](Nc2ccc3ncc(-c4cccc(C(F)(F)F)c4)n3n2)CC1
remaining activity (enzyme activity, inhibitor; 1 µM): 52.4%

CC/C(=N\NC(=O)NCc1cccc(O)c1)c1ccc(O)c(C)c1O
inhibition (enzyme activity, inhibitor; 0.1 µM): -1.1%

Cc1ccc(C(=O)Nc2ccc(CN3CCN(C)CC3)c(C(F)(F)F)c2)cc1C#Cc1cnc2cccnn12
remaining activity (enzyme activity, inhibitor; 23.5 nM): 13%

Cc1sc(C(=O)NC2COC2)cc1-n1cc(NC(=O)Nc2c(F)cccc2Cl)cn1
remaining activity (enzyme activity, inhibitor; 10 µM): 105%

CC(=O)N1CCC(c2ccc(C(=O)NC(=N)N)cc2C(F)(F)F)CC1
remaining binding (cell-free assay, competition with immobilised ligand; 1 µM): 89%

O=C(Nc1cnn(-c2csc(C(=O)NC3COC3)c2)c1)Nc1ccccc1Cl
remaining activity (enzyme activity, inhibitor; 5 µM): 100%

c1nc2c(Nc3ccc4c(c3)OCCO4)nc(Nc3ccc4c(c3)OCCO4)nc2[nH]1
activity vs control (enzyme activity, inhibitor; 10 µM): 14%
